# Measured values as given in ChEMBL document CHEMBL1129574, “Synthesis, structure-activity relationships, and pharmacokinetic properties of dihydroorotate dehydrogenase inhibitors: 2-cyano-3-cyclopropyl-3-hydroxy-N-[3'-methyl-4'-(trifluoromethyl)phenyl ] propenamide and related compounds” (J Med Chem, 1996).
# Legend:
# [1] = test system: Rattus norvegicus; test: In vivo ability to inhibit delayed type hypersensitivity in rat at a concentration of 50 mg/kg; assay type: functional
# Summary of the method: (§1)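 Male CFHB rats (160-180 g, n=7-12) sensitized day 0 by tail-base s.c. FCA (0.4 mg M. tuberculosis in liquid paraffin); controls got incomplete adjuvant. Day 7 challenge: soluble M. tuberculosis extract 0.4 mg into right hind footpad, saline in left. Oral dosing once daily days 4-6 and twice day 7 (1 h before, 6 h after). Edema read at 24 h; Student's t-test.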
# [2] = test system: Mus musculus; test: In vivo ability to inhibit delayed type hypersensitivity in mouse at a concentration of 100 mg/kg; assay type: functional
# Summary of the method: (§2)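 Male CD-1 mice (25–30 g, n = 8-16) sensitized day 0 by s.c. 1 mg methylated BSA in saline/Freund's complete adjuvant; negative controls saline/FCA. Day 7 challenge: MBSA 0.1 mg into right hind footpad, saline in left. Oral dosing once daily days 4–6 plus twice on day 7 (1 h before, 6 h after challenge). Paw edema read 24 h post-challenge; Student's t-test.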
# [3] = molecular target: Dihydroorotate dehydrogenase (quinone), mitochondrial (Rattus norvegicus, UniProt Q63707); test: Inhibitory concentration tested against enzyme dihydroorotate dehydrogenase in rat
# [4] = molecular target: Dihydroorotate dehydrogenase (quinone), mitochondrial (Mus musculus, UniProt O35435); test: Inhibitory concentration tested on enzyme dihydroorotate dehydrogenase in mouse
# [5] = test system: Mus musculus; test: Compound was tested in vivo for its ability to inhibit DTH(delayed type hypersensitivity ) in mouse at a concentration of 100 mg/kg; assay type: functional; summary of the method: as §2
# [6] = test system: Rattus norvegicus; test: Compound was tested in vivo for its ability to inhibit DTH(delayed type hypersensitivity ) in rat at a concentration of 50 mg/kg; assay type: functional; summary of the method: as §1
# [7] = test system: Mus musculus; test: In vivo for its ability to inhibit delayed type hypersensitivity in mouse following 30 mg/kg administration.; assay type: functional; summary of the method: as §2
# [8] = test system: Rattus norvegicus; test: In vivo for its ability to inhibit delayed type hypersensitivity in rat following 10 mg/kg administration.
# [9] = t1/2 in mouse plasma after oral dose (30/mg/Kg); assay type: ADME, organism-based
# Summary of the method: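 Male CD-1 mice (25–32 g, n=5/time point) gavaged orally 30 mg/kg (10 mL/kg). Blood by exsanguination under ether at 0, 1, 3, 6, 24, 48, 72 h, pooled per time point, heparinized; plasma stored −20 °C. Drug quantified by reversed-phase HPLC (ODS, pH 7 phosphate/acetonitrile 65:35, UV 300 nm) with internal standard and spiked-plasma calibration.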
# [10] = t1/2 in rat plasma after oral dose (10 mg/kg); assay type: ADME, organism-based
# Summary of the method: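 Male Wistar CFHB rats (190–220 g, n=3/time point) given 10 mg/kg orally by gavage (10 mL/kg). Cardiac-puncture blood under ether at 0, 1, 3, 6, 24, 48, 72 h, individual heparinized samples; plasma kept at −20 °C. Levels by HPLC (ODS column, 0.1 M pH 7 phosphate 65%/acetonitrile 35%, UV 300 nm), internal standard, peak-area calibration from spiked blank plasma.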
# Chain of Dihydroorotate dehydrogenase (quinone), mitochondrial (Rattus norvegicus, UniProt Q63707) (Q63707 whole entry): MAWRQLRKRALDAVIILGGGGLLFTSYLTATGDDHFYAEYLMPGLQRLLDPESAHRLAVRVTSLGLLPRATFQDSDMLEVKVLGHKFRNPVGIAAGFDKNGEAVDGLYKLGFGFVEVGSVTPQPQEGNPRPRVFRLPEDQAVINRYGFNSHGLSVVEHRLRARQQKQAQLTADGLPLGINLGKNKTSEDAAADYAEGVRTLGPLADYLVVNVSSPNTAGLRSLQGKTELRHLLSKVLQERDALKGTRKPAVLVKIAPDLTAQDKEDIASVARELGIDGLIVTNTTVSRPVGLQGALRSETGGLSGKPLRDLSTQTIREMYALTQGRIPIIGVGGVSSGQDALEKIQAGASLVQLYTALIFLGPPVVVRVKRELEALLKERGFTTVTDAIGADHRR
# Chain of Dihydroorotate dehydrogenase (quinone), mitochondrial (Mus musculus, UniProt O35435) (O35435 whole entry): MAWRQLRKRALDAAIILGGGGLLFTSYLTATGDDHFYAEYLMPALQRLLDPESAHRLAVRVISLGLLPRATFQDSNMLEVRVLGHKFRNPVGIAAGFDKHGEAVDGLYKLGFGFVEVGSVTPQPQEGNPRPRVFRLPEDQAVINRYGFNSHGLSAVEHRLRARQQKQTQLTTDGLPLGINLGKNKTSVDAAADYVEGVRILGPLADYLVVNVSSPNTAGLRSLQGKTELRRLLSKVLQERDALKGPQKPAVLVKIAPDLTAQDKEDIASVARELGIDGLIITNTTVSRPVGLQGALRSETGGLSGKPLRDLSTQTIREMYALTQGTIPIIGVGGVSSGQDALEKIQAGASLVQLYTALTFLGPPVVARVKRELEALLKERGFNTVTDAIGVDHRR
IC50 [3] [µM],IC50 [4] [µM],half-life [9] [h],half-life [10] [h],Compound,inhibition in vivo at 50 mg/kg [1] [%],inhibition in vivo at 100 mg/kg [2] [%],inhibition in vivo at 100 mg/kg [5] [%],inhibition in vivo at 50 mg/kg [6] [%],inhibition in vivo at 30 mg/kg [7] [%],inhibition in vivo at 10 mg/kg [8] [%]
4.27,20,–,–,N#C/C(C(=O)Nc1ccc(-c2ncco2)cc1)=C(/O)C1CC1,42,17,–,–,–,–
0.5,2.09,–,–,C#C/C(O)=C(\C#N)C(=O)Nc1ccc(C(F)(F)F)cc1,–,–,45,4,–,–
44.7,7.94,–,–,N#C/C(C(=O)Nc1ccc(C(F)(F)F)cc1)=C(/O)C1CCCO1 (centres undefined),11,29,–,–,–,–
0.832,22.4,–,–,C[S+]([O-])c1ccc(NC(=O)/C(C#N)=C(\O)C2CC2)cc1 (centres undefined),–,–,1,71,–,–
2.14,8.51,–,–,N#C/C(C(=O)Nc1ccc(-c2ccc(F)cc2)cc1)=C(/O)C1CC1,–,–,–,–,53,79
0.028,0.036,7,6,Cc1cc(NC(=O)/C(C#N)=C(\O)C2CC2)ccc1C#N,–,–,–,–,66,50
0.068,3.8,4,6,CC(=O)c1ccc(NC(=O)/C(C#N)=C(\O)C2CC2)cc1,–,32,–,–,–,59
17.8,11.7,–,–,N#C/C(C(=O)Nc1ccc(C(F)(F)F)cc1)=C(/O)C1CCOC1 (centres undefined),14,29,–,–,–,–
13.3,16.6,–,–,N#C/C(C(=O)Nc1ccccc1Cl)=C(/O)C1CC1,–,–,43,-12,–,–
0.014,0.055,8,4,Cc1cc(NC(=O)/C(C#N)=C(\O)C2CC2)ccc1C(F)(F)F,–,–,–,–,81,59
–,5.9,–,–,N#C/C(C(=O)Nc1ccc(-c2ccco2)cc1)=C(/O)C1CC1,58,-13,–,–,–,–
31.6,28.2,–,–,N#C/C(C(=O)Nc1ccc(C(F)(F)F)cc1)=C(/O)C1CCCC1,19,58,–,–,–,–
1.25,3.72,–,–,Cc1cc(Cl)ccc1NC(=O)/C(C#N)=C(\O)C1CC1,–,–,–,–,54,30
19.1,2.24,–,–,CN(C(=O)c1ccc(NC(=O)/C(C#N)=C(\O)C2CC2)cc1)c1ccc(Cl)cc1,22,-8,–,–,–,–
0.021,0.047,28,8,N#C/C(C(=O)Nc1ccc(C(F)(F)F)cc1)=C(/O)C1CC1,–,–,–,–,85,53
1.48,3.72,–,–,N#C/C(C(=O)Nc1ccc(C(=O)O)cc1)=C(/O)C1CC1,39,-6,–,–,–,–

IC50 [3] [µM],IC50 [4] [µM],half-life [9] [h],half-life [10] [h],Compound,inhibition in vivo at 50 mg/kg [1] [%],inhibition in vivo at 100 mg/kg [2] [%],inhibition in vivo at 100 mg/kg [5] [%],inhibition in vivo at 50 mg/kg [6] [%],inhibition in vivo at 30 mg/kg [7] [%],inhibition in vivo at 10 mg/kg [8] [%]
7.94,> 100,–,–,N#C/C(C(=O)Nc1ccc(O)cc1)=C(/O)C1CC1,37,-11,–,–,–,–
0.033,0.04,8,2,Cc1cc(NC(=O)/C(C#N)=C(\O)C2CC2)ccc1Cl,–,–,–,–,41,42
0.079,0.282,–,–,Cc1ccc(NC(=O)/C(C#N)=C(\O)C2CC2)cc1Cl,31,43,–,–,–,–
–,5,68,84,N#C/C(C(=O)Nc1ccc(C#Cc2ccc(Cl)cc2)cc1)=C(/O)C1CC1,–,–,–,–,61,61
21.9,31.6,–,–,N#C/C(C(=O)Nc1ccc(N)cc1)=C(/O)C1CC1,1,32,–,–,–,–
14.1,> 100,–,–,N#C/C(C(=O)Nc1ccc(C(N)=O)cc1)=C(/O)C1CC1,20,-18,–,–,–,–
11.7,8.91,–,–,N#C/C(C(=O)Nc1ccncc1)=C(/O)C1CC1,17,22,–,–,–,–
0.05,0.063,2,4,Cc1cc(NC(=O)/C(C#N)=C(\O)C2CC2)ccc1Br,66,86,–,–,–,–
3,50,–,–,N#C/C(C(=O)Nc1ccc(-c2nc(C(F)(F)F)cs2)cc1)=C(/O)C1CC1,–,–,–,–,–,30
0.04,0.071,6,6,CCc1cc(NC(=O)/C(C#N)=C(\O)C2CC2)ccc1C(F)(F)F,–,–,–,–,61,74
3.55,1.51,–,–,N#C/C(C(=O)Nc1ccc(Oc2ccc(C(F)(F)F)cc2)cc1)=C(/O)C1CC1,–,–,–,–,-17,39
> 100,> 100,–,–,N#C/C(C(=O)Nc1ccc(C(F)(F)F)cc1)=C(/O)C1CCCN1 (centres undefined),-16,-4,–,–,–,–
0.186,3.72,–,–,COc1ccc(NC(=O)/C(C#N)=C(\O)C2CC2)cc1,57,9,–,–,–,–
–,1.12,–,–,COC(=O)c1ccc(NC(=O)/C(C#N)=C(\O)C2CC2)cc1,59,34,–,–,–,–
> 100,> 100,–,–,CN1CCCC1/C(O)=C(\C#N)C(=O)Nc1ccc(C(F)(F)F)cc1 (centres undefined),23,10,–,–,–,–
–,15.1,–,–,CS(=O)(=O)c1ccc(NC(=O)/C(C#N)=C(\O)C2CC2)cc1,–,–,36,50,–,–

Compound,IC50 [3] [µM],IC50 [4] [µM],half-life [9] [h],half-life [10] [h],inhibition in vivo at 50 mg/kg [1] [%],inhibition in vivo at 100 mg/kg [2] [%],inhibition in vivo at 100 mg/kg [5] [%],inhibition in vivo at 50 mg/kg [6] [%],inhibition in vivo at 30 mg/kg [7] [%],inhibition in vivo at 10 mg/kg [8] [%]
N#C/C(C(=O)Nc1ccc(/C=C/c2ccc(Cl)cc2)cc1)=C(/O)C1CC1,–,12.6,43,> 30,46,69,–,–,–,–
N#C/C(C(=O)Nc1ccc(Cl)cn1)=C(/O)C1CC1,0.076,0.2,–,–,64,48,–,–,–,–
N#C/C(C(=O)Nc1ccc(C=Cc2ccc(Cl)cc2)cc1)=C(/O)C1CC1,–,0.022,–,–,52,19,–,–,–,–
Cc1oncc1C(=O)Nc1ccc(C(F)(F)F)cc1 [LEFLUNOMIDE],0.009,0.03,–,–,–,–,–,–,84,78
N#C/C(C(=O)Nc1ccc(-c2ccccc2)cc1)=C(/O)C1CC1,1.48,–,–,–,70,33,–,–,–,–
C=C/C(O)=C(\C#N)C(=O)Nc1ccc(C(F)(F)F)cc1,0.023,–,–,–,–,7,–,74,–,–
N#C/C(C(=O)Nc1ccc(Oc2ccccc2)cc1)=C(/O)C1CC1,0.29,–,–,–,6,9,–,–,–,–
N#C/C(C(=O)Nc1ccc(Oc2ccc(Cl)cc2)cc1)=C(/O)C1CC1,1.51,0.832,21,39,–,–,–,–,63,31
N#C/C(C(=O)Nc1ccc(-c2cccs2)cc1)=C(/O)C1CC1,0.631,2.51,–,–,–,–,–,–,–,34
N#C/C(C(=O)Nc1ccc(Cl)nc1)=C(/O)C1CC1,–,1.78,–,–,71,–,–,–,9,–
N#C/C(C(=O)Nc1ccc(C(=O)c2ccc(Cl)cc2)cc1)=C(/O)C1CC1,0.59,0.562,–,–,–,–,–,–,4,-19
N#C/C(C(=O)Nc1ccc(C(F)(F)F)cc1)=C(/O)C1CCC1,0.282,0.209,–,–,1,4,–,–,–,–
N#C/C(C(=O)Nc1ccc(Br)cn1)=C(/O)C1CC1,0.037,–,7,13,–,–,–,–,4,66
